Experimental data published in ChEMBL document CHEMBL1144480, “Study on the substituents' effects of a series of synthetic chalcones against the yeast Candida albicans” (2007).
≈ marks a conversion by molar mass, not a printed value. Calls of active or inactive are those of the source. The rule behind the calls is not given here.

Key:
Candida albicans [1] = experiment: Antifungal activity against Candida albicans Berhaut 62I after 24 hrs; type: functional
Outline: (§1)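 Serial dilutions of each chalcone in meat-pepton broth in tubes; inoculum 10⁵ cells/ml; 37 °C, 24 h. MIC taken as the lowest dilution with no visible growth against inoculated drug-free broth. Tubes without visible growth streaked onto meat-pepton agar, 37 °C, 24 h, and checked for growth.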

Candida albicans [2] = experiment: Growth inhibition of Candida albicans Berhaut 62I by agar cup method; type: functional
Outline: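 Each well received 100 µl of sample dissolved in 96% EtOH. Pre-diffusion at 4 °C for 2 h, then 37 °C for 48 h. Read-out was inhibitory zone diameter, with ≥15 mm initially counted as active. Pure solvent served as control.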

Candida albicans [3] = experiment: Antifungal activity against Candida albicans Berhaut 62I in meat-pepton broth; type: functional; outline: as §1
Candida albicans [4] = experiment: Antifungal activity against Candida albicans Berhaut 62I at 2000 ug/ml; type: functional, organism-based
[5] = Candida albicans, Berhaut 62I, read-out: MIC

| SMILES | MIC (Candida albicans [1]) [µg/mL] | inhibition zone (IZ) (Candida albicans [2]) [mm] | MIC (Candida albicans [3]; [5]) [µg/mL] | MIC (Candida albicans [3]) [µg/mL] | Activity (Candida albicans [4]) |
| --- | --- | --- | --- | --- | --- |
| O=C(/C=C/c1cccc(O)c1)c1ccccc1 [3-HYDROXY CHALCONE] | 250 (≈ 1110 µM) | 17 | 250 (≈ 1110 µM) | – | – |
| COc1ccc(/C=C/C(=O)c2ccc(Cl)cc2)cc1OC | 500 (≈ 1650 µM) | 0 | 62.5 (≈ 206 µM) | 62.5 (≈ 206 µM) | – |
| O=C(/C=C/c1ccccc1)c1ccc(Cl)cc1 | 500 (≈ 2060 µM) | 0 | 500 (≈ 2060 µM) | – | – |
| Cc1ccc(/C=C/C(=O)c2ccc(Cl)cc2)cc1 | 500 (≈ 1950 µM) | 0 | 500 (≈ 1950 µM) | – | – |
| COc1cc(C(=O)/C=C/c2ccc(Cl)cc2)cc(OC)c1OC | 500 (≈ 1500 µM) | 0 | 500 (≈ 1500 µM) | – | – |
| O=C(/C=C/c1ccccc1O)c1ccccc1 | 31.2 (≈ 139 µM) | 21 | 31.2 (≈ 139 µM) | – | – |
| CC(=O)Nc1ccc(/C=C/C(=O)c2ccccc2)cc1 | 500 (≈ 1880 µM) | 0 | 500 (≈ 1880 µM) | – | – |
| COc1cc(C(=O)/C=C/c2ccccc2)cc(OC)c1OC | 500 (≈ 1680 µM) | 0 | 500 (≈ 1680 µM) | – | – |
| O=C(/C=C/c1ccc2c(c1)OCO2)c1ccc(Cl)cc1 | 500 (≈ 1740 µM) | 0 | 62.5 (≈ 218 µM) | – | – |
| COc1ccc(/C=C/C(=O)c2cc(OC)c(OC)c(OC)c2)cc1 | 500 (≈ 1520 µM) | 0 | 500 (≈ 1520 µM) | – | – |
| O=C(/C=C/C=C/c1ccccc1)/C=C/C=C/c1ccccc1 | – | – | – | – | inactive |
| COc1cc(C(=O)/C=C/c2ccc(N(C)C)cc2)cc(OC)c1OC | 500 (≈ 1460 µM) | 0 | 500 (≈ 1460 µM) | – | – |
| COc1cccc(/C=C/C(=O)c2ccccc2)c1O | 62.5 (≈ 246 µM) | 12 | 62.5 (≈ 246 µM) | – | – |
| COc1ccc(/C=C/C(=O)c2ccc(Cl)cc2)cc1O | 500 (≈ 1730 µM) | 0 | 500 (≈ 1730 µM) | – | – |
| O=C(/C=C/c1ccc(O)c(O)c1)c1ccccc1 | 62.5 (≈ 260 µM) | 15 | 62.5 (≈ 260 µM) | – | – |
| O=C(/C=C/c1ccccc1)c1ccccc1 [CHALCONE] | 125 (≈ 600 µM) | 30 | 125 (≈ 600 µM) | – | – |
| COc1ccc(/C=C/C(=O)c2ccccc2)cc1 [4-METHOXY CHALCONE] | 500 (≈ 2100 µM) | 0 | 500 (≈ 2100 µM) | – | – |
| COc1cc(/C=C/C(=O)c2ccc(Cl)cc2)cc(OC)c1OC | 500 (≈ 1500 µM) | 0 | 62.5 (≈ 188 µM) | – | – |
| O=C(/C=C/c1ccc2c(c1)OCO2)c1ccccc1 | – | – | 62.5 (≈ 248 µM) | – | – |
| O=C(/C=C/c1cccc(O)c1)c1ccc(Cl)cc1 | 125 (≈ 483 µM) | 20 | 125 (≈ 483 µM) | – | – |
| O=C(/C=C/C=C/c1ccccc1)c1ccccc1 | – | – | – | – | inactive |
| O=C(/C=C/c1ccccc1)/C=C/c1ccccc1 | – | – | – | – | inactive |
| O=C(/C=C/c1ccc([N+](=O)[O-])cc1)c1ccccc1 | 250 (≈ 987 µM) | 17 | 250 (≈ 987 µM) | – | – |

| SMILES | MIC (Candida albicans [1]) [µg/mL] | inhibition zone (IZ) (Candida albicans [2]) [mm] | MIC (Candida albicans [3]; [5]) [µg/mL] | MIC (Candida albicans [3]) [µg/mL] | Activity (Candida albicans [4]) |
| --- | --- | --- | --- | --- | --- |
| COc1cc(C(=O)/C=C/c2ccc(C#N)cc2)cc(OC)c1OC | 500 (≈ 1550 µM) | 0 | 500 (≈ 1550 µM) | – | – |
| CN(C)c1ccc(/C=C/C(=O)c2ccccc2)cc1 | 500 (≈ 1990 µM) | 0 | 500 (≈ 1990 µM) | – | – |
| N#Cc1ccc(/C=C/C(=O)c2ccccc2)cc1 | 250 (≈ 1070 µM) | 17 | 250 (≈ 1070 µM) | – | – |
| O=C(/C=C/c1ccc(O)cc1)c1ccccc1 [4-HYDROXYCHALCONE] | 62.5 (≈ 279 µM) | 15 | 62.5 (≈ 279 µM) | – | – |
| COc1cc(C(=O)/C=C/c2ccc(C)cc2)cc(OC)c1OC | 500 (≈ 1600 µM) | 0 | 500 (≈ 1600 µM) | – | – |
| O=C(/C=C/c1ccc(O)c(O)c1)c1ccc(Cl)cc1 | 62.5 (≈ 228 µM) | 14 | 62.5 (≈ 228 µM) | – | – |
| Cc1ccc(/C=C/C(=O)c2ccccc2)cc1 | 500 (≈ 2250 µM) | 0 | 500 (≈ 2250 µM) | – | – |
| O=C(/C=C/c1ccc(O)cc1)c1ccc(Cl)cc1 | 62.5 (≈ 242 µM) | 21 | 62.5 (≈ 242 µM) | – | – |
| COc1ccc(/C=C/C(=O)c2ccccc2)cc1O | 500 (≈ 1970 µM) | 0 | 500 (≈ 1970 µM) | – | – |
| O=C(/C=C/c1ccc([N+](=O)[O-])cc1)c1ccc(Cl)cc1 | 250 (≈ 869 µM) | 15 | 250 (≈ 869 µM) | – | – |
| COc1cccc(/C=C/C(=O)c2ccc(Cl)cc2)c1O | 500 (≈ 1730 µM) | 0 | 500 (≈ 1730 µM) | – | – |
| O=C(/C=C/c1ccc(Cl)cc1)c1ccccc1 [4-CHLORO CHALCONE] | 500 (≈ 2060 µM) | 0 | 500 (≈ 2060 µM) | – | – |
| CC(=O)Nc1ccc(/C=C/C(=O)c2ccc(Cl)cc2)cc1 | 500 (≈ 1670 µM) | 0 | 500 (≈ 1670 µM) | – | – |
| O=C(/C=C/c1ccccc1O)c1ccc(Cl)cc1 | 62.5 (≈ 242 µM) | 16 | 62.5 (≈ 242 µM) | – | – |
| COc1cccc(/C=C/C(=O)c2ccc(Cl)cc2)c1 | 500 (≈ 1830 µM) | 15 | 62.5 (≈ 229 µM) | – | – |
| N#Cc1ccc(/C=C/C(=O)c2ccc(Cl)cc2)cc1 | 250 (≈ 934 µM) | 23 | 250 (≈ 934 µM) | – | – |
| COc1cc(/C=C/C(=O)c2ccc(Cl)cc2)ccc1O | 250 (≈ 866 µM) | 19 | 62.5 (≈ 216 µM) | – | – |
| CN(C)c1ccc(/C=C/C(=O)c2ccc(Cl)cc2)cc1 | 500 (≈ 1750 µM) | 0 | 500 (≈ 1750 µM) | – | – |
| COc1cccc(/C=C/C(=O)c2cc(OC)c(OC)c(OC)c2)c1 | – | – | 62.5 (≈ 190 µM) | – | – |
| O=C(/C=C/c1ccc(Cl)cc1)c1ccc(Cl)cc1 [4',4-DICHLOROCHALCONE] | 500 (≈ 1800 µM) | 0 | 500 (≈ 1800 µM) | – | – |
| COc1cc(/C=C/C(=O)c2ccc(Cl)cc2)cc(OC)c1O | 125 (≈ 392 µM) | 15 | 62.5 (≈ 196 µM) | – | – |
| COc1cc(C(=O)/C=C/c2ccc(NC(C)=O)cc2)cc(OC)c1OC | 500 (≈ 1410 µM) | 0 | 500 (≈ 1410 µM) | – | – |
| COc1ccc(/C=C/C(=O)c2ccc(Cl)cc2)cc1 | 500 (≈ 1830 µM) | 0 | 500 (≈ 1830 µM) | – | – |
